Experiments:
Assay type in all cases: functional
[1] = The in vitro binding constant in presence of K+ was reported
Method in brief: (§1)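 Fluorescence titration in pH 7.0 buffer series (50 mM MOPS, pH set with tetramethylammonium hydroxide) containing 0–1000 mM of the monovalent cation (Li+, Na+, K+ or Rb+) at 20 °C. Kd (mM) was taken from the intensity change with cation concentration, alongside the response S = I[bound]/I[free].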

[2] = The in vitro binding constant in presence of Rb+ was reported; method in brief: as §1
[3] = The in vitro binding constant in presence of Li+ was reported; method in brief: as §1

| Compound | Kd [1] [mM] | Kd [2] [mM] | Kd [3] [mM] |
| --- | --- | --- | --- |
| COC(=O)CN1CCOCCOCCOCCOc2cc(-c3c4cc(F)c(=O)cc-4oc4cc(O)c(F)cc34)ccc21 | 291 | 319 | 142 |
| COC(=O)CN1CCOCCOCCOc2cc(-c3c4cc(F)c(=O)cc-4oc4cc(O)c(F)cc34)ccc21 | 978 | 376 | 438 |
| COCCN1CCOCCOCCOCCOc2cc(-c3c4cc(F)c(=O)cc-4oc4cc(O)c(F)cc34)ccc21 | 269 |  |  |

Stronger by Kd [1], values ahead:

| Kd [1] [mM] | Kd [2] [mM] | Kd [3] [mM] | Compound |
| --- | --- | --- | --- |
| 170 |  |  | COC(=O)CN1CCOCCOCCOCCOc2cc(C3=C4C(C)=CC(C)=[N+]4[B-](F)(F)n4c(C)cc(C)c43)ccc21 |
| 144 | 157 | 65 | COC(=O)CN1CCOCCOCCOCCOc2cc(NC(=O)c3ccc(-c4c5cc(F)c(=O)cc-5oc5cc(O)c(F)cc45)c(C(=O)O)c3)ccc21 |
| 254 |  |  | COC(=O)CN1CCOCCOCCOCCOc2cc(-c3c4ccc(=[N+](C)C)cc-4oc4cc(N(C)C)ccc34)ccc21 |
| 11 | 25 |  | COC(=O)CN1CCOCCOCCOCCOCCOc2cc(-c3c4cc(F)c(=O)cc-4oc4cc(O)c(F)cc34)ccc21 |
